Experimental findings from paper PMC6072465 (MedChemComm, 2017) are described below.

Test [1] has as its system HCT116 (human colon carcinoma) cancer cells. The test is described as follows: Oxygen consumption, Seahorse XF-96 Analyzer. Format: cell-based. Particulars: incubation for 24 hours. In outline:
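HCT116 cells grown in DMEM with 10% heat-inactivated FCS and penicillin/streptomycin at 37 °C, 5% CO2. About 15 000 cells/well adhered overnight, then were exposed to test compounds for 24 h. Cells were washed and held 1 h at 37 °C without CO2 in unbuffered DMEM (5 mM glucose, 2 mM glutamine, pH 7.4). Basal OCR was read, then sequential oligomycin, CCCP, and rotenone/antimycin A. Rates normalized to total well protein.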

The next test has as its system HCT116 cells. The test is described as follows: Cytochrome c release from mitochondria to cytosol. Particulars: concentration 3.5 μM. The format is cell-based, human.
For test [2], the system named is caspase-3 in TET21N cells. The test is described as follows: Caspase-3 activity with fluorogenic substrate DEVD-AMC, TET21N cells. Particulars: compared with betulinic acid. Format: cell-based, human.
Test [3] deals with caspase-3 in HCT116 cells. The test is described as follows: Caspase-3 activity with fluorogenic substrate DEVD-AMC, HCT116 cells. The format is cell-based, human. Particulars: compared with betulinic acid.

Consider `C=C(C)[C@@H]1CC[C@]2(C(=O)O)CC[C@]3(C)[C@H](CC[C@@H]4[C@@]5(C)CC[C@H](O)C(C)(C)[C@@H]5CC[C@]43C)[C@@H]12` [BA, betulinic acid, reference compound], for which the “effect on mitochondrial respiration (oxygen consumption)” value (from here on “effect on mitochondrial respiration”) in test [1] is given as “ineffective”. Also, the “release of cytochrome c from the mitochondria to the cytosol” value in the test with HCT116 cells is reported as “failed to trigger the release of cytochrome c”.

On to `C=C(C)[C@@H]1CC[C@]2(C(=O)OCCOCCOCC[P+](c3ccccc3)(c3ccccc3)c3ccccc3)CC[C@]3(C)[C@H](CC[C@@H]4[C@@]5(C)CC[C@H](OC(C)=O)C(C)(C)[C@@H]5CC[C@]43C)[C@@H]12.[Br-]` [compound 7, 8′-(Triphenylphosphonio-3′,6′-dioxaoctan-1′-yl)-3β-acetoxylup-20(29)-en-28-oate bromide], for which the “effect on mitochondrial respiration” value in test [1] is recorded as “suppressed respiration in a concentration-dependent manner”.

For `C=C(C)[C@@H]1CC[C@]2(C(=O)OCCOCCOCC[P+](c3ccccc3)(c3ccccc3)c3ccccc3)CC[C@]3(C)[C@H](CC[C@@H]4[C@@]5(C)CC[C@H](O)C(C)(C)[C@@H]5CC[C@]43C)[C@@H]12.[Br-]` [compound 9, 9′-(Triphenylphosphonio-3′,6′-dioxaoctan-1′-yl)-3β-hydroxylup-20(29)-en-28-oate bromide], the “activation of caspase-3” value in test [2] and in test [3] was “considerably surpassed betulinic acid in the caspase-3 activation” each time. Moreover, the “effect on mitochondrial respiration” value in test [1] is “suppressed respiration in a concentration-dependent manner”.
